Converted amounts (≈) assume the structure as drawn.
Key:
MT4 = experiment: Concentration of compound required to reduce MT-4 cells viability by 50%.; assay type: functional; settings: Homo sapiens
Method in brief: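 Uninfected human MT-4 lymphocyte cultures exposed to compound; CC50 is the concentration that lowers cell viability by 50%.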

[1] = tested on: Human immunodeficiency virus 1; experiment: Concentration of compound required to inhibit HIV-1 replication in MT-4 cells by 50%; assay type: functional, organism-based; settings: Human immunodeficiency virus 1, MT4
Method in brief: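 HIV-1 strain HTLV-III_B infection of human MT-4 lymphocytes; EC50 is the compound concentration that inhibits virus-induced cytopathogenicity by 50%.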

C3H/3T3 = experiment: Concentration of compound required to inhibit […] MSV-induced transformation of C3H/3T3 cells by 50%.; assay type: functional, cell-based; settings: Mus musculus
Method in brief: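 Moloney murine sarcoma virus (MSV) infection of murine embryo fibroblast C3H/3T3 cells; EC50 is the compound concentration that inhibits MSV-induced cell transformation by 50%.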

[2] = Minimal inhibitory concentration was measured as compound concentration that causes a microscopically visible alteration of C3H cell morphology.; assay type: functional; settings: Mus musculus
Method in brief: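 C3H murine embryo fibroblasts exposed to compound and examined by microscope; the minimal inhibitory concentration is the lowest level giving a visible change in cell morphology.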

Row | SMILES | CC50 (MT4) | EC50 [1] | EC50 (C3H/3T3) | MIC [2]
1 | [C-]#[N+]C[C@H]1OC(n2cc(C)c(=O)[nH]c2=O)C[C@H]1N=[N+]=[N-] (stereo partly specified) | 122 µM | > 40 µM |  | 
2 | Cc1cn([C@H]2C[C@H](N=[N+]=[N-])[C@@H](CO)O2)c(=O)[nH]c1=O [ZIDOVUDINE] | 20 µM | 0.004 µM | 0.02 µM | > 400 µM
3 | [C-]#[N+]C[C@H]1OC(n2cc(C)c(=O)[nH]c2=O)C[C@H]1O (stereo partly specified) | 144 µM | > 200 µM | > 3.2 µM | 3.2 µM (≈ 0.804 µg/mL)
4 | [C-]#[N+]C[C@H]1OC(n2ccc(=O)[nH]c2=O)C[C@H]1N=[N+]=[N-] (stereo partly specified) | 104 µM | > 40 µM |  | 
5 | [C-]#[N+]C[C@H]1OC(n2ccc(=O)[nH]c2=O)C[C@H]1O (stereo partly specified) | 125 µM | > 200 µM | > 3.2 µM | 3.2 µM (≈ 0.759 µg/mL)
